Data from ChEMBL document CHEMBL2406957, “C-(α-d-Glucopyranosyl)-phenyldiazomethanes-irreversible inhibitors of α-glucosidase” (Bioorg Med Chem, 2013).
Each block holds one compound with its values, some of them ahead of it. The source made the active and inactive calls. The rule behind the calls is not given here.

How the values were obtained:
Saccharomyces cerevisiae [1] = assay: Inhibition of Saccharomyces cerevisiae alpha-glucosidase using PNPG as substrate at 60 uM incubated for 40 mins prior to substrate addition measured after 5 mins by spectrophotometry relative to control
Summary of the method: (§1)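 Enzyme (final 4 µg/mL, 0.064 µM) incubated 40 min at 30 °C in pH 7.5 buffer with compound at final 0.01–0.08 mM. Aliquot then added to 2 mM PNPG in pH 6.8 buffer for 5 min at 30 °C. Reaction quenched with Na2CO3, p-nitrophenolate read at 400 nm. Residual activity expressed relative to enzyme control.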

[2] = Half life of the compound in buffer at 50 uM at pH 6.0 by UV-vis spectrophotometric analysis; assay type: physicochemical
Summary of the method: (§2)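 Isolated diazo compound dissolved at 50 μM in buffer of set pH (7.0 down to 3.0) in a cuvette; UV spectra scanned 190–350 nm every 30 s at room temperature until no further change. Blue shift of λmax followed; decay fitted to a single exponential, t1/2 = t1 ln2.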

[3] = Half life of the compound in buffer at 50 uM at pH 3.0 by UV-vis spectrophotometric analysis; assay type: physicochemical; summary of the method: as §2
[4] = Half life of the compound in buffer at 50 uM at pH 4.0 by UV-vis spectrophotometric analysis; assay type: physicochemical; summary of the method: as §2
[5] = Half life of the compound in buffer at 50 uM at pH 5.0 by UV-vis spectrophotometric analysis; assay type: physicochemical; summary of the method: as §2
Saccharomyces cerevisiae [6] = assay: Irreversible inhibition of Saccharomyces cerevisiae alpha-glucosidase using PNPG as substrate at 0.04 mM incubated for 5 to 40 mins prior to substrate addition measured after 5 mins by spectrophotometry in presence of (2R,3R,4R,5S,6R)-2-((R)-amino(phenyl)methyl)-6-(hydroxymethyl)tetrahydro-2H-pyran-3,4,5-triol
[7] = Chemical stability of the compound in neutral media at 50 uM at pH 7.0 by UV-vis spectrophotometric analysis; assay type: physicochemical; settings: buffer, pH 7, 50 µM; summary of the method: as §2
Saccharomyces cerevisiae [8] = assay: Irreversible inhibition of Saccharomyces cerevisiae alpha-glucosidase using PNPG as substrate assessed as residual enzyme activity incubated for 5 to 40 mins prior to substrate addition measured after 5 mins by spectrophotometry
Summary of the method: (§3)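 Yeast α-glucosidase (final 4 µg/mL, 0.064 µM) preincubated at 30 °C in pH 7.5 Tris–HCl with inhibitor at final 0.01–0.08 mM. Aliquots taken at 5–40 min into 2 mM PNPG (pH 6.8), 5 min at 30 °C, Na2CO3 quench, A400. Activity as % of no-inhibitor control. kobs from first-order fits; Ki and ki from double-reciprocal Kitz–Wilson replot.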

[9] = Inhibition of Saccharomyces cerevisiae alpha-glucosidase using PNPG as substrate incubated for 40 mins prior to substrate addition measured after 5 mins by spectrophotometry; summary of the method: as §1
[10] = Irreversible inhibition of Saccharomyces cerevisiae alpha-glucosidase using PNPG as substrate by Kitz-Wilson plot analysis; summary of the method: as §3
[11] = Reversible inhibition of Saccharomyces cerevisiae alpha-glucosidase using PNPG as substrate

- inhibition (Saccharomyces cerevisiae [1]): 40%
SMILES: N#Cc1ccc([C@H](O)[C@H]2O[C@H](CO)[C@@H](O)[C@H](O)[C@H]2O)cc1

- inhibition (Saccharomyces cerevisiae [1]): 40%
SMILES: N#Cc1ccc(C[C@H]2O[C@H](CO)[C@@H](O)[C@H](O)[C@H]2O)cc1

- half-life at 50 µM [2]: 4.2 min
- half-life at 50 µM [3]: 0.183 min
- half-life at 50 µM [4]: 0.483 min
- half-life at 50 µM [5]: 2.35 min
- inhibition (Saccharomyces cerevisiae [1]): 90%
- inhibition (Saccharomyces cerevisiae [6]): inactive
- Stability [7]: Stable
- inhibition (Saccharomyces cerevisiae [8]): Dose-dependent effect
- IC50 [9]: 20.6 µM
- Ki [10]: 2160 µM
SMILES: N#Cc1ccc(C(=[N+]=[N-])[C@H]2O[C@H](CO)[C@@H](O)[C@H](O)[C@H]2O)cc1

- Ki [11]: 1.1 µM
SMILES: N[C@H](c1ccccc1)[C@H]1O[C@H](CO)[C@@H](O)[C@H](O)[C@H]1O
